Measured values reported in ChEMBL document CHEMBL3244152, “Pivaloyl esters of N,N-dialkylated dopamine congeners. Central dopamine-receptor stimulating activity” (1978).
Calls of active or inactive are those of the source. The calls are words filed in the database; no cut-off is given here.

Legend:
Rattus norvegicus [1] = experiment: Effect on motor activity in reserpinized Sprague-Dawley rat assessed as stereotyped movements at 200 umolkg, po measured every 5 mins for 2 hrs by motility meter method; type: functional, organism-based
Outline: (§1)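 Male Sprague-Dawley rats (200–350 g) were given reserpine 10 mg/kg ip 6 h before testing. Drug in 0.9% saline (neutral pH, 10 mL/kg) was given at 20 μmol/kg sc in the neck or 200 μmol/kg po by stomach tube. Rats were caged singly in motility meters at once, with counts recorded per 5-min period over 2 h; means n = 4-5.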

Rattus norvegicus [2] = experiment: Effect on motor activity in reserpinized Sprague-Dawley rat assessed as stereotyped movements at 20 umolkg, sc measured every 5 mins for 2 hrs by motility meter method; type: functional, organism-based; outline: as §1
Rattus norvegicus [3] = experiment: Stimulation of dopamine receptor in sc dosed Sprague-Dawley rat assessed as reduction in Dopa accumulation in straitum by spectrofluorimetry; type: functional; settings: read-out: ID50 (the source's name)
Outline: (§2)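 Pooled regions from two brains went to perchloric acid extraction, cation exchange and Dopa spectrofluorimetry. Dose giving 50% Dopa decrease came from least-squares double-reciprocal plots (1/% change vs 1/dose).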

Rattus norvegicus [4] = experiment: Stimulation of dopamine receptor in sc dosed Sprague-Dawley rat assessed as reduction in Dopa accumulation in limbic forebrain by spectrofluorimetry; type: functional; settings: Limbic system, read-out: ID50 (the source's name); outline: as §2
Rattus norvegicus [5] = experiment: Effect on motor activity in reserpinized Sprague-Dawley rat assessed as stereotyped movements at 20 umolkg, sc measured up to 10 mins by motility meter method; type: functional, organism-based; outline: as §1
Rattus norvegicus [6] = experiment: Effect on motor activity in reserpinized Sprague-Dawley rat assessed as stereotyped movements at 2 umolkg, sc measured every 5 mins for 2 hrs by motility meter method; type: functional, organism-based
Outline: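 Male Sprague-Dawley rats (200–350 g) given reserpine 10 mg/kg ip 6 h before testing. Drug dissolved in saline (0.9%), neutral pH, 10 mL/kg, injected sc in the neck. Each rat then placed alone in a test cage inside a motility meter. Counts were recorded per 5-min period for 2 h, with gross behavior watched through a mirror. Means, n = 4-5.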

Rattus norvegicus [7] = experiment: Stimulation of dopamine receptor in Sprague-Dawley rat assessed as reduction in Dopa accumulation in at 1 mg/kg, sc by spectrofluorimetry; type: functional, organism-based; design: dose 1 mg/kg

| Structure (SMILES) | Activity (Rattus norvegicus [1]) | Activity (Rattus norvegicus [2]) | ED50 (Rattus norvegicus [3]) | ED50 (Rattus norvegicus [4]) | Activity (Rattus norvegicus [5]) | Activity (Rattus norvegicus [6]) | Activity (Rattus norvegicus [7]) |
| --- | --- | --- | --- | --- | --- | --- | --- |
| CN(C)CCc1ccc(OC(=O)C(C)(C)C)c(OC(=O)C(C)(C)C)c1 | inactive | inactive | > 45 µmol/kg | > 45 µmol/kg | – | – | – |
| CCN(CC)CCc1ccc(OC(=O)C(C)(C)C)c(OC(=O)C(C)(C)C)c1 | inactive | inactive | > 27 µmol/kg | > 27 µmol/kg | – | – | – |
| CCCCN(CCCC)CCc1ccc(OC(=O)C(C)(C)C)c(OC(=O)C(C)(C)C)c1 | inactive | inactive | > 180 µmol/kg | > 180 µmol/kg | – | – | – |
| CCCN(CCC)CCc1ccc(OC(=O)C(C)(C)C)c(OC(=O)C(C)(C)C)c1 | inactive | Active | 33 µmol/kg | 28 µmol/kg | – | – | – |
| CCCN(CCC)CCc1cccc(O)c1 | inactive | Active | 1.8 µmol/kg | 5.7 µmol/kg | – | – | – |
| CCCN(CCC)CCc1cccc(OC(=O)C(C)(C)C)c1 | inactive | Active | 1.8 µmol/kg | 2.7 µmol/kg | inactive | – | – |
| CN1CCc2cccc3c2[C@H]1Cc1ccc(O)c(O)c1-3 [APOMORPHINE] | – | – | 0.23 µmol/kg | 0.23 µmol/kg | – | Active | – |
| CN1CCc2cccc3c2[C@H]1Cc1ccc(OC(=O)C(C)(C)C)c(OC(=O)C(C)(C)C)c1-3 | – | – | – | – | – | Active | – |
| CCCN(CCC)CCc1ccc(O)c(O)c1 | inactive | – | 20 µmol/kg | 25 µmol/kg | – | – | – |
| CCCN(CCC)CCc1cccc(OC)c1 | inactive | inactive | > 45 µmol/kg | > 45 µmol/kg | – | – | – |
| CC(N)Cc1ccccc1 (configuration not stated) | – | – | – | – | – | – | inactive |
